Test results as given in ChEMBL document CHEMBL1128448, “Synthesis and antifungal activity of new azole derivatives containing an N-acylmorpholine ring” (1995).
In brackets after ≈: the same amount, converted by molar mass.

What was measured:
Kluyveromyces marxianus = experiment: In vitro evaluation of minimum inhibitory concentration against Candida pseudotropicalis 13; assay type: functional
Outline: (§1)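 Stocks are 800 μg/mL in 50% ethanol. Each plate gets 10 μL of inoculum at 10^5 cfu/mL. Incubation at 25 °C, 48 h for yeasts and 120 h for dermatophytes and molds. Organisms are ATCC strains or clinical isolates.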

Mus sp. [1] = experiment: In vivo evaluation of % survival rate after peroral administration on 7th day at dose 1 mg/kg; assay type: functional; conditions: route oral, 1 mg/kg
Rattus norvegicus [2] = experiment: In vivo evaluation of antifungal activity against vaginal candidosis in rat at dose 0.5 mg/kg on 10th day; assay type: functional
Outline: (§2)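 Female Wistar rats, 10 per group, received estradiol 25 mg/kg sc on day -5. On day 0 they were infected intravaginally with C. albicans by sterile swab. Infection was confirmed on day 3 by culturing the swab in TSB and then on Sabouraud agar. Oral dosing was once daily on days 3, 4 and 5; controls got vehicle only. Vaginal swabs taken on days 10 and 15 were cultured and read the next day.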

Mus sp. [3] = experiment: In vivo evaluation of % survival rate after peroral administration on 3rd day at dose 1 mg/kg; assay type: functional; conditions: route oral, 1 mg/kg
Mus sp. [4] = experiment: In vivo evaluation of % survival rate after peroral administration on 9th day at dose 1 mg/kg; assay type: functional; conditions: route oral, 1 mg/kg
Rattus norvegicus [5] = experiment: In vivo evaluation of antifungal activity against vaginal candidosis in rat at dose 0.5 mg/kg on 15th day; assay type: functional; outline: as §2
Rattus norvegicus [6] = experiment: In vivo evaluation of antifungal activity against vaginal candidosis in rat at dose 0.25 mg/kg on 10th day; assay type: functional
Outline: (§3)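 Groups of 10 female Wistar rats given estradiol 25 mg/kg sc on day -5, infected intravaginally with C. albicans by sterile swab on day 0; infection confirmed on day 3 by swab culture (TSB, then Sabouraud agar). Oral dosing once daily on days 3, 4, 5; vehicle controls. Vaginal swabs cultured on days 10 and 15; read-out % cured (culture-negative).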

Rattus norvegicus [7] = experiment: In vivo evaluation of antifungal activity against vaginal candidosis in rat at dose 0.25 mg/kg on 15th day; assay type: functional; outline: as §3
Candida albicans [8] = experiment: In vitro evaluation of minimum inhibitory concentration against Candida albicans 76; assay type: functional; outline: as §1
Candida albicans [9] = experiment: In vivo evaluation of minimum inhibitory concentration against Candida albicans 60; assay type: functional
Outline: (§4)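 Broth macrodilution MIC following NCCLS M27-P, in RPMI-1640 buffered with 0.165 M MOPS. Fluconazole was dissolved in water and other drugs in DMSO. C. parapsilosis ATCC 22019 served as the reference strain in every run. MIC was the lowest concentration giving turbidity at or below the 80% inhibition standard.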

Mus sp. [10] = experiment: In vivo evaluation of % survival rate after peroral administration on 5th day at dose 1 mg/kg; assay type: functional; conditions: route oral, 1 mg/kg
Pichia kudriavzevii = experiment: In vitro evaluation of minimum inhibitory concentration against Candida krusei 70; assay type: functional; conditions: Pichia kudriavzevii; read-out: MIC; outline: as §1
Mus sp. [11] = experiment: In vivo evaluation of % survival rate after peroral administration on 9th day at dose 2.5 mg/kg; assay type: functional; conditions: Mus sp., po
Nakaseomyces glabratus = experiment: In vitro evaluation of minimum inhibitory concentration against Torulopsis glabrata 78; assay type: functional; conditions: Nakaseomyces glabratus; read-out: MIC; outline: as §1
Candida tropicalis = experiment: In vitro evaluation of minimum inhibitory concentration against Candida tropicalis 2.11; assay type: functional; conditions: Candida tropicalis; read-out: MIC; outline: as §1
Rhodotorula mucilaginosa = experiment: In vitro evaluation of minimum inhibitory concentration against Rhodotorula rubra 16; assay type: functional; conditions: Rhodotorula mucilaginosa; read-out: MIC; outline: as §1
Aspergillus niger = experiment: In vitro evaluation of minimum inhibitory concentration against Aspergillus niger 18; assay type: functional; conditions: Aspergillus niger; read-out: MIC; outline: as §1
Mus sp. [12] = experiment: In vivo evaluation of % survival rate after peroral administration on 3rd day at dose 2.5 mg/kg; assay type: functional; conditions: Mus sp., po
Nannizzia gypsea = experiment: In vitro evaluation of minimum inhibitory concentration against Microsporum gypseum 22; assay type: functional; conditions: Nannizzia gypsea; read-out: MIC; outline: as §1
Trichophyton rubrum = experiment: In vitro evaluation of minimum inhibitory concentration against Trichophyton rubrum 90; assay type: functional; conditions: Trichophyton rubrum; read-out: MIC; outline: as §1
Mus sp. [13] = experiment: In vivo evaluation of % survival rate after peroral administration on 5th day at dose 2.5 mg/kg; assay type: functional; conditions: Mus sp., po
Trichophyton benhamiae = experiment: In vitro evaluation of minimum inhibitory concentration against Trichophyton mentagrophytes 23; assay type: functional, Arthroderma benhamiae; conditions: Trichophyton benhamiae; read-out: MIC; outline: as §1
Mus sp. [14] = experiment: In vivo evaluation of % survival rate after peroral administration on 7th day at dose 2.5 mg/kg; assay type: functional; conditions: Mus sp., po
Aspergillus flavus = experiment: In vitro evaluation of minimum inhibitory concentration against Aspergillus flavus 19; assay type: functional; conditions: Aspergillus flavus; read-out: MIC; outline: as §1
[15] = tested on: Meyerozyma guilliermondii; experiment: In vitro evaluation of minimum inhibitory concentration against Candida guilliermondii 26; assay type: functional; conditions: Meyerozyma guilliermondii; read-out: MIC; outline: as §1
Candida parapsilosis = experiment: In vitro evaluation of minimum inhibitory concentration against Candida parapsilosis 61; assay type: functional; conditions: Lodderomyces parapsilosis; read-out: MIC; outline: as §1
Microsporum canis = experiment: In vitro evaluation of minimum inhibitory concentration against Microsporum canis 47; assay type: functional; conditions: Microsporum canis; read-out: MIC; outline: as §1
Aspergillus fumigatus [16] = experiment: In vivo evaluation of minimum inhibitory concentration against Aspergillus fumigatus 33; assay type: functional; conditions: in the assay text read “In vitro” for “In vivo”
Outline: (§5)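 Agar dilution MIC. Inocula were 10^5 cfu/mL; 10 µL was spotted onto Kimmig's agar with 0.5% glycerol containing twofold drug dilutions (80 to 0.025 µg/mL). Drug stocks were 800 µg/mL in 50% ethanol. Plates were incubated at 25 °C, 48 h for yeasts and 120 h for molds and dermatophytes.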

Candida albicans [17] = experiment: In vivo evaluation of minimum inhibitory concentration against Candida albicans 406; assay type: functional; conditions: Candida albicans; read-out: MIC; outline: as §4
[18] = tested on: Meyerozyma guilliermondii; experiment: In vivo evaluation of minimum inhibitory concentration against Candida guilliermondii 26; assay type: functional; conditions: in the assay text read “In vitro” for “In vivo”; outline: as §5
Candida albicans [19] = experiment: In vivo evaluation of minimum inhibitory concentration against Candida albicans 76; assay type: functional; outline: as §4
Aspergillus fumigatus [20] = experiment: In vitro evaluation of minimum inhibitory concentration against Aspergillus fumigatus 33; assay type: functional; conditions: Aspergillus fumigatus; read-out: MIC; outline: as §1
[21] = Kluyveromyces marxianus, read-out: MIC
[22] = Candida albicans, read-out: MIC

| Structure (SMILES) | MIC (Kluyveromyces marxianus; [21]) | MIC (Pichia kudriavzevii) | survival at 2.5 mg/kg (Mus sp. [11]) | MIC (Nakaseomyces glabratus) | MIC (Rhodotorula mucilaginosa) | MIC (Aspergillus niger) | survival at 2.5 mg/kg (Mus sp. [12]) | MIC (Nannizzia gypsea) | MIC (Trichophyton rubrum) | survival at 2.5 mg/kg (Mus sp. [13]) | MIC (Trichophyton benhamiae) | survival at 2.5 mg/kg (Mus sp. [14]) | MIC (Aspergillus flavus) | MIC [15] | MIC (Candida parapsilosis) | MIC (Microsporum canis) | MIC (Candida albicans [19]) | MIC (Aspergillus fumigatus [20]) | other results |
| --- | --- | --- | --- | --- | --- | --- | --- | --- | --- | --- | --- | --- | --- | --- | --- | --- | --- | --- | --- |
| C[C@H]1N(C(=O)c2ccc(C(F)(F)F)cc2)CC(=O)O[C@@]1(Cn1cncn1)c1ccc(F)cc1F |  |  |  |  |  |  |  |  |  |  |  |  |  |  |  |  |  |  | MIC (Kluyveromyces marxianus): 80 µg/mL (≈ 167 µM); Survival (Mus sp. [1]): 90%; Cure rate (Rattus norvegicus [2]): 90%; Survival (Mus sp. [3]): 100%; Survival (Mus sp. [4]): 10%; Cure rate (Rattus norvegicus [5]): 90%; Cure rate (Rattus norvegicus [6]): 10%; Cure rate (Rattus norvegicus [7]): 0%; MIC (Candida albicans [8]): 80 µg/mL (≈ 167 µM); MIC (Candida albicans [9]): 40 µg/mL (≈ 83.3 µM); Survival (Mus sp. [10]): 100% |
| C[C@H]1N(C(=O)c2ccc(C(F)(F)F)cc2)CC(=O)O[C@@]1(Cn1cncn1)c1ccc(C(F)(F)F)cc1 (racemic) | 80 µg/mL (≈ 156 µM) | > 80 µg/mL | 10% | > 80 µg/mL | > 80 µg/mL | > 80 µg/mL | 20% | > 80 µg/mL | > 80 µg/mL | 20% | > 80 µg/mL | 10% | > 80 µg/mL | > 80 µg/mL | > 80 µg/mL | > 80 µg/mL |  |  | MIC (Candida tropicalis): > 80 µg/mL; MIC (Aspergillus fumigatus [16]): > 80 µg/mL; MIC (Candida albicans [17]): > 80 µg/mL; MIC (Candida albicans [8]; [22]): > 80 µg/mL; MIC (Candida albicans [9]; [22]): > 80 µg/mL |
| C[C@H]1N(C(=O)c2ccc(OCC(F)(F)F)cc2)CC(=O)O[C@@]1(Cn1cncn1)c1ccc(F)cc1F (racemic) | 40 µg/mL (≈ 78.4 µM) | > 80 µg/mL | 70% | > 80 µg/mL | > 40 µg/mL | > 80 µg/mL | 100% | > 80 µg/mL | > 80 µg/mL | 100% | > 80 µg/mL | 100% | > 80 µg/mL |  | > 80 µg/mL | > 80 µg/mL | 80 µg/mL (≈ 157 µM) | > 80 µg/mL | MIC [18]: > 80 µg/mL |
| C[C@H]1N(C(=O)c2ccc(OC(F)(F)F)cc2)CC(=O)O[C@@]1(Cn1cncn1)c1ccc(F)cc1F (racemic) | 40 µg/mL (≈ 80.6 µM) | > 80 µg/mL | 90% | > 80 µg/mL | > 40 µg/mL | > 80 µg/mL | 100% | > 80 µg/mL | > 80 µg/mL | 100% | > 80 µg/mL | 100% | > 80 µg/mL | > 80 µg/mL | > 80 µg/mL | > 80 µg/mL | 80 µg/mL (≈ 161 µM) | > 80 µg/mL |  |
